Laboratory results from ChEMBL document CHEMBL1127040, “Orally active beta-lactam inhibitors of human leukocyte elastase. 2. Effect of C-4 substitution” (1993).

Legend:
[1] = molecular target: T1, Neutrophil elastase (Homo sapiens) (UniProt P08246); experiment: Inhibition of Human Leukocyte Elastase, activity is expressed as biomolecular rate constant
T1 sequence (whole entry): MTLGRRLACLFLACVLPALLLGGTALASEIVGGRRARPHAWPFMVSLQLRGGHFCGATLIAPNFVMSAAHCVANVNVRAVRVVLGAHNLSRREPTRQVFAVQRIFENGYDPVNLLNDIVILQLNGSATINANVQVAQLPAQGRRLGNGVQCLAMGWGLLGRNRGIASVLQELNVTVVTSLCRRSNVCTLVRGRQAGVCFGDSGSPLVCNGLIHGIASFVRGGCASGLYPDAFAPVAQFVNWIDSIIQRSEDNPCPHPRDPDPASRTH
Method in brief: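 Spectrophotometric assay at 25 °C with continuous monitoring of p-nitroaniline release at 410 nm from succinyl-Ala-Ala-Pro-Ala-p-nitroanilide. Activity given as the bimolecular rate constant kobs/[I] in M-1 s-1 (±SE).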

[2] = molecular target: T1, Neutrophil elastase (Homo sapiens); experiment: Inhibition of Human Leukocyte Elastase induced lung hemorrhage in hamsters expressed as % inhibition (mean of 4 animals); type: functional; set-up: concentration or dose not given beside the values; conditions: concentration not given here
Method in brief: (§1)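 Hamster lung hemorrhage model: inhibitor given orally at 30 mg/kg (some at 50 mg/kg) 30 min before instillation of HLE into the lung. Hemorrhage measured 3 h after instillation as hemoglobin content of lung lavage fluid, read spectrophotometrically. Reported as % inhibition, mean of four animals (±SD).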

Cricetinae gen. sp. = experiment: Inhibition of Human Leukocyte Elastase induced Lung Hemorrhage in Hamsters expressed as % inhibition (mean of 4 animals); type: functional, Cricetulus griseus; method in brief: as §1

Compound | k obs / 1 [1] [M⁻¹ s⁻¹] | inhibition [2] [%] | Inhibition (Cricetinae gen. sp.) [%]
CCC1(CC)C(=O)N(C(=O)NCc2ccccc2)C1Oc1ccc(C(=O)O)c2ccccc12 (centres undefined) | 2000 | 15 | –
CCC1(CC)C(=O)N(C(=O)NCc2ccccc2)C1Oc1cccc(NC(C)=O)c1 (centres undefined) | 1700 | – | –
CCC1(CC)C(=O)N(C(=O)NCc2ccccc2)C1Oc1c(C)cc(C(=O)O)cc1C (centres undefined) | 750 | – | –
CCC1(CC)C(=O)N(C(=O)NCc2ccccc2)C1Sc1nnnn1C (centres undefined) | 3760 | – | 26
CCC1(CC)C(=O)N(C(=O)NCc2ccccc2)C1Oc1cccc([N+](=O)[O-])c1 (centres undefined) | 4800 | – | –
CCC1(CC)C(=O)N(C(=O)NCc2ccccc2)C1Oc1ccc2cc(C(=O)O)ccc2c1 (centres undefined) | 5600 | 28 | –
CCC1(CC)C(=O)N(C(=O)NCc2ccccc2)C1Oc1ccc(CC(N)C(=O)O)cc1 (centres undefined) | 2540 | – | –
CCC1(CC)C(=O)N(C(=O)NCc2ccccc2)C1Sc1cccnc1 (centres undefined) | 250 | -5 | –
CCC1(CC)C(=O)N(C(=O)NCc2ccccc2)C1Oc1ccc(C(=O)N2CCC[C@@H]2C(=O)O)cc1 (some centres undefined) | 2900 | – | –
CCC1(CC)C(=O)N(C(=O)NCc2ccccc2)C1Oc1ccc(CC(NC(=O)c2ccccc2)C(=O)O)cc1 (centres undefined) | 5110 | – | –
CCC1(CC)C(=O)N(C(=O)NCc2ccccc2)C1N1N=CC=CN1Cc1ccccc1 (centres undefined) | 650 | – | –
CCC1(CC)C(=O)N(C(=O)NCc2ccccc2)C1Oc1cccc(C(=O)O)c1 (centres undefined) | 1800 | 33 | –
CCC1(CC)C(=O)N(C(=O)NCc2ccccc2)C1Oc1ccc(CC(NC(=O)CCC(=O)O)C(=O)O)cc1 (centres undefined) | 900 | 7 | –
CCC1(CC)C(=O)N(C(=O)NCc2ccccc2)C1Oc1ccccc1 (centres undefined) | 1900 | – | –
CCC1(CC)C(=O)N(C(=O)NCc2ccccc2)C1Oc1ccc(/C=C/C(=O)O)cc1 (centres undefined) | 1600 | 61 | –
CCC1(CC)C(=O)N(C(=O)NCc2ccccc2)C1Oc1cccnc1 (centres undefined) | 1620 | 46 | –
CCC1(CC)C(=O)N(C(=O)NCc2ccccc2)C1Oc1ccc([N+](=O)[O-])cc1 (centres undefined) | 6800 | – | –
CCC1(CC)C(=O)N(C(=O)NCc2ccccc2)C1Oc1ccc(C(=O)O)cc1 (centres undefined) | – | 68 | –
CCC1(CC)C(=O)N(C(=O)NCc2ccccc2)C1C(=O)c1ccccc1 (centres undefined) | 22 | – | –
CCC1(CC)C(=O)N(C(=O)NCc2ccccc2)C1Oc1ccc(NC(=O)CCC(=O)O)cc1 (centres undefined) | 2330 | -3 | –
CCC1(CC)C(=O)N(C(=O)NCc2ccccc2)C1OCc1ccc(C(=O)O)cc1 (centres undefined) | 54 | – | –
CCC1(CC)C(=O)N(C(=O)NCc2ccccc2)C1Oc1ccc(C(=O)NS(=O)(=O)c2ccc(Cl)cc2)cc1 (centres undefined) | 6900 | 11 | –

Compound | k obs / 1 [1] [M⁻¹ s⁻¹] | inhibition [2] [%] | Inhibition (Cricetinae gen. sp.) [%]
CCC1(CC)C(=O)N(C(=O)NCc2ccccc2)C1Oc1ccc(C(O)C(=O)O)cc1 (centres undefined) | 2100 | 36 | –
CCC1(CC)C(=O)N(C(=O)NCc2ccccc2)C1Oc1ccccc1[N+](=O)[O-] (centres undefined) | 890 | – | –
CCC1(CC)C(=O)N(C(=O)NCc2ccccc2)C1Oc1ccccc1NC(C)=O (centres undefined) | 270 | 24 | –
CCC1(CC)C(=O)N(C(=O)NCc2ccccc2)C1Oc1ccc([S+](C)[O-])cc1 (centres undefined) | 4200 | – | –
CCC1(CC)C(=O)N(C(=O)NCc2ccccc2)C1Oc1cccc(NC(=O)CCC(=O)O)c1 (centres undefined) | 2700 | – | –
CCC1(CC)C(=O)N(C(=O)NCc2ccccc2)C1Oc1ccc(C(=O)O)c(C(=O)O)c1 (centres undefined) | 570 | – | –
CCC1(CC)C(=O)N(C(=O)NCc2ccccc2)C1Oc1cc(C)c(C(=O)O)c(C)c1 (centres undefined) | 24 | – | –
CCC1(CC)C(=O)N(C(=O)NCc2ccccc2)C1Oc1ccc(CN(C)C)cc1 (centres undefined) | 1600 | 0 | –
CCC1(CC)C(=O)N(C(=O)NCc2ccccc2)C1Oc1ccc(C(=O)CCC(=O)O)cc1 (centres undefined) | 5000 | 85 | –
CCC1(CC)C(=O)N(C(=O)NCc2ccccc2)C1OCC(=O)O (centres undefined) | 160 | 6 | –
CCC1(CC)C(=O)N(C(=O)NCc2ccccc2)C1Oc1ccc(NC(C)=O)cc1 (centres undefined) | 3500 | – | –
CCC1(CC)C(=O)N(C(=O)NCc2ccccc2)C1Oc1ccc(SC)cc1 (centres undefined) | 3500 | 2 | –
CCC1(CC)C(=O)N(C(=O)NCc2ccccc2)C1Oc1ccc(CCC(=O)O)cc1 (centres undefined) | 2440 | 60 | –
CCC1(CC)C(=O)N(C(=O)NCc2ccccc2)C1Oc1ccccc1NC(=O)CCC(=O)O (centres undefined) | 70 | – | –
CCC1(CC)C(=O)N(C(=O)NCc2ccccc2)C1N1C=NC=CN1 (centres undefined) | 246 | 72 | –
CCC1(CC)C(=O)N(C(=O)NCc2ccccc2)C1Oc1ccc(C[N+](C)(C)C)cc1 (centres undefined) | 2430 | 4 | –
CCC1(CC)C(=O)N(C(=O)NCc2ccccc2)C1Oc1ccccc1CC(=O)O (centres undefined) | 44 | 45 | –
CCC1(CC)C(=O)N(C(=O)NCc2ccccc2)C1n1ccccc1=O (centres undefined) | 360 | 29 | –
CCC1(CC)C(=O)N(C(=O)NCc2ccccc2)C1OCC(O)CO (centres undefined) | 800 | 46 | –
CCC1(CC)C(=O)N(C(=O)NCc2ccccc2)C1n1ccnc1 (centres undefined) | 200 | 55 | –
CCC1(CC)C(=O)N(C(=O)NCc2ccccc2)C1Oc1cccc(CC(=O)O)c1 (centres undefined) | 1200 | 67 | –
CCC1(CC)C(=O)N(C(=O)NCc2ccccc2)C1Oc1ccc(S(C)(=O)=O)cc1 (centres undefined) | 4500 | 16 | –
